Results on 5 molecules are retold here after ChEMBL document CHEMBL4406809, “Design of balanced COX inhibitors based on anti-inflammatory and/or COX-2 inhibitory ascidian metabolites” (Eur J Med Chem, 2019).

The source made the active and inactive calls. The rule behind the calls is not given here.

Data set [1] deals with RAW264.7. The data set can be described thus: Antiinflammatory activity against mouse RAW264.7 cells assessed as downregulation of LPS-stimulated iNOS protein expression at 10 uM pretreated for 1 hrs followed by LPS addition and measured after 24 hrs by Western blot analysis. The data set is classed as functional, cell-based. The method in brief: (§1)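 RAW264.7 macrophages (DMEM, 10% heat-inactivated FBS, 37 °C, 5% CO2) pretreated with compound, then cultured with or without LPS 1 µg/mL for 24 h. Lysates in buffer with protease/phosphatase inhibitors, BCA-normalised, 10% SDS-PAGE, PVDF transfer, milk/TBS-T block, primary antibody overnight at 4 °C, HRP anti-rabbit secondary, chemiluminescence. Dexamethasone 10 µM positive control; mean ± SD of three independent experiments.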
On the technique in general: In western blotting, separated proteins are transferred to a membrane and probed.

For data set [2], the system named is RAW264.7. Put plainly: Antiinflammatory activity against mouse RAW264.7 cells assessed as downregulation of LPS-stimulated COX2 protein expression at 10 uM pretreated for 1 hrs followed by LPS addition and measured after 24 hrs by Western blot analysis. Type of data set: functional, cell-based. The method in brief: as §1
Data set [3] has as its system RAW264.7. The data set can be described thus: Antiinflammatory activity against mouse RAW264.7 cells assessed as reduction in LPS-stimulated ROS production at 20 uM pretreated for 1 hrs followed by LPS addition and measured after 24 hrs by DCFH-DA dye based fluorescence assay. The data set is classed as functional, cell-based. The method in brief:
(§2)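 RAW264.7 cells at about 1×10^4 cells/well, grown 12 h, pretreated 1 h, then LPS 1 μg/mL for 24 h. Loaded with DCFH-DA at 100 μM final in FBS-free medium, 30 min at 37°C. After washing, fluorescence read at Ex 485/Em 520 nm on a plate reader; confocal imaging done in parallel dishes.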

Data set [4] deals with T1, Prostaglandin G/H synthase 1 (Ovis aries) (UniProt P05979).
T1 sequence (whole entry): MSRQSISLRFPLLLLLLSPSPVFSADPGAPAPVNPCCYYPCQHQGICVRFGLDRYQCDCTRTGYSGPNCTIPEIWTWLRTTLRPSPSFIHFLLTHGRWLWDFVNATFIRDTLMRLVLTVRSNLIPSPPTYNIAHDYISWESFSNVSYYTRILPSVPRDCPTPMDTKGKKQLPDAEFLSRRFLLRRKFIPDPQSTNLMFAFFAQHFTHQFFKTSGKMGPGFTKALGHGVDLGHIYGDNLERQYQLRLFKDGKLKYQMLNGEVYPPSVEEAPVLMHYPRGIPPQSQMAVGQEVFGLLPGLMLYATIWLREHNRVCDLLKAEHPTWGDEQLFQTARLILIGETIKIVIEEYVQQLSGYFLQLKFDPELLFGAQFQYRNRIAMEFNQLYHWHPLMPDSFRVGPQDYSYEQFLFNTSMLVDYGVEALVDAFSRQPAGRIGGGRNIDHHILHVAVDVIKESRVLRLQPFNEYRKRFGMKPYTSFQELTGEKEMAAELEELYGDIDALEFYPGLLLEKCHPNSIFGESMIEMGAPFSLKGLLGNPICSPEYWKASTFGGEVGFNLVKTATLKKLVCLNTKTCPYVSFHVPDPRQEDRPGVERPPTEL
The data set can be described thus: Inhibition of ovine COX1 at 30 uM using arachidonic acid as substrate pretreated for 5 mins followed by substrate addition and measured after 2 mins by fluorescence based enzyme immunoassay.

Data set [5] concerns the target T2, Prostaglandin G/H synthase 2 (Homo sapiens) (UniProt P35354).
T2 sequence (whole entry): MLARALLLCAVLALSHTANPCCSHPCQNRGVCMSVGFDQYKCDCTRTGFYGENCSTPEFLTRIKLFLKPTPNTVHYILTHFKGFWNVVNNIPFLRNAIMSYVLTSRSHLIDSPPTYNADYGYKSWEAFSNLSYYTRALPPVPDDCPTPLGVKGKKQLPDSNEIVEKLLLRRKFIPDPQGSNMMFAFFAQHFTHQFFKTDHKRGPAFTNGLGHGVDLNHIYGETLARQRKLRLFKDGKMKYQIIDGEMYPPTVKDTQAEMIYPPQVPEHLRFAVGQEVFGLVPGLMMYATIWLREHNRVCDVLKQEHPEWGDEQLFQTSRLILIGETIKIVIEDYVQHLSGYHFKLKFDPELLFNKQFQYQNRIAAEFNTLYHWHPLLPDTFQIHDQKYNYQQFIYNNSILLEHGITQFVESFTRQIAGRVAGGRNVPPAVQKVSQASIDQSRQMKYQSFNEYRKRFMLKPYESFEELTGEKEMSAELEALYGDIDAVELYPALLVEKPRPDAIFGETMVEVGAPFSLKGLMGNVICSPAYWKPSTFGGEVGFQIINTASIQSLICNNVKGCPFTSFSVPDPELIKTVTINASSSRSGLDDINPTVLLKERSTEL
Put plainly: Inhibition of recombinant human COX2 at 30 uM using arachidonic acid as substrate pretreated for 5 mins followed by substrate addition and measured after 2 mins by fluorescence based enzyme immunoassay.

For data set [6], the system named is RAW264.7. Put plainly: Cytotoxicity against mouse RAW264.7 cells assessed as reduction in cell viability up to 50 uM incubated of WST assay. Type of data set: cell-based. The method in brief:
(§3)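 Cells seeded at 1.0×10^4 cells/well, grown 12 h in DMEM with 10% FBS, then exposed 24 h to 10, 25 or 50 μM; medium-only controls. WST reagent added for 1 h at 37°C and absorbance read at 450 nm. Cells in exponential phase.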

Data set [7] can be described thus: Cytotoxicity against rat Ac2F cells assessed as reduction in cell viability up to 50 uM incubated of WST assay. The data set is classed as cell-based. The method in brief: as §3
The subject of the next data set is L929. The data set can be described thus: Cytotoxicity against mouse L929 cells assessed as reduction in cell viability up to 50 uM incubated of WST assay. Type of data set: cell-based. The method in brief: as §3
In data set [8] the test system is RAW264.7. Put plainly: Antiinflammatory activity against mouse RAW264.7 cells assessed as downregulation of LPS-stimulated iNOS protein expression pretreated for 1 hrs followed by LPS addition and measured after 24 hrs by Western blot analysis. Type of data set: functional, cell-based. The method in brief:
(§4)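 Cells treated at various concentrations, then cultured with or without LPS (1 µg/mL) for 24 h; dexamethasone 10 µM as positive control. Lysates taken in buffer with protease/phosphatase inhibitors and protein quantified by BCA. Equal protein run on 10% SDS-PAGE, transferred to PVDF, blocked in TBS-T/5% milk, then primary antibodies overnight at 4°C and HRP anti-rabbit secondary. Mean ± SD, n=3.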

The subject of data set [9] is RAW264.7. Put plainly: Antiinflammatory activity against mouse RAW264.7 cells assessed as downregulation of LPS-stimulated COX2 protein expression pretreated for 1 hrs followed by LPS addition and measured after 24 hrs by Western blot analysis. Type of data set: functional, cell-based. The method in brief: as §4
The test system of data set [10] is RAW264.7. The data set can be described thus: Antiinflammatory activity against mouse RAW264.7 cells assessed as downregulation of LPS-stimulated iNOS protein expression at 20 uM pretreated for 1 hrs followed by LPS addition and measured after 24 hrs by Western blot analysis. The data set is classed as functional, cell-based. The method in brief:
as §4

Data set [11] relates to RAW264.7. Put plainly: Antiinflammatory activity against mouse RAW264.7 cells assessed as downregulation of LPS-stimulated COX2 protein expression at 20 uM pretreated for 1 hrs followed by LPS addition and measured after 24 hrs by Western blot analysis. Type of data set: functional, cell-based. The method in brief: as §4
For data set [12], the system named is RAW264.7. Put plainly: Antiinflammatory activity against mouse RAW264.7 cells assessed as inhibition of LPS-stimulated NO production pretreated for 1 hrs followed by LPS addition and measured after 24 hrs by Griess reagent based assay. The data set is classed as functional, cell-based. The method in brief:
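RAW264.7 cells at about 1×10^4 cells/well, grown 12 h. Pretreated 1 h at 2.5, 5 or 10 μM, then LPS 25 ng/mL for 24 h. Supernatant mixed 1:1 with Griess reagent for 15 min at 37°C in the dark, A520 read. Nitrite quantified against 0–100 μM sodium nitrite standards.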
Background: Nitrite, measured by Griess reagent, commonly stands in for NO production.

Data set [13] addresses T3, Prostaglandin G/H synthase 2 (Mus musculus) (UniProt Q05769).
T3 sequence (whole entry): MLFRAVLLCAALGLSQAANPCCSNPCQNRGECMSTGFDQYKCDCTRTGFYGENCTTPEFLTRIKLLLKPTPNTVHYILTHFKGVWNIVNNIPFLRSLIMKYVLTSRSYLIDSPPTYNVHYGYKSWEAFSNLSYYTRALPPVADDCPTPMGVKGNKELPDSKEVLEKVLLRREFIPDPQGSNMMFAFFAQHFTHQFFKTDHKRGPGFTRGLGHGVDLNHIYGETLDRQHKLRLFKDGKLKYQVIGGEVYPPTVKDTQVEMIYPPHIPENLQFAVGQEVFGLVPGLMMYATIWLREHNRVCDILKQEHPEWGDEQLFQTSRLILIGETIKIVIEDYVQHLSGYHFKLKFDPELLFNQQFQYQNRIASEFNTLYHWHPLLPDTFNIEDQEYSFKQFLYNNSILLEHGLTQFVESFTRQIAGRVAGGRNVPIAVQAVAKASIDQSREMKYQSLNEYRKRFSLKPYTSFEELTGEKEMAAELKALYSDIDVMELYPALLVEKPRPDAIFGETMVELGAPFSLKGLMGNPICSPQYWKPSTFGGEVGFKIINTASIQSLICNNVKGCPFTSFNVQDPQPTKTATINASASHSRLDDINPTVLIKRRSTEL
The data set can be described thus: Inhibition of COX2 in mouse RAW264.7 cells assessed as decrease in LPS-stimulated PGE2 production pretreated for 1 hrs followed by LPS addition and measured after 24 hrs by sandwich ELISA. Type of data set: cell-based. The method in brief: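 RAW264.7 cells at about 1×10^4 cells/well, grown 12 h. Pretreated 1 h at 2.5, 5 or 10 μM, then stimulated with LPS 100 ng/mL for 24 h. PGE2 in the medium measured by PGE2 express ELISA, absorbance at 415 nm. Representative of three independent experiments.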
Background: In an ELISA, binding on a coated surface is turned into a signal by an enzyme label.

Data set [14] relates to RAW264.7. Put plainly: Antiinflammatory activity against mouse RAW264.7 cells assessed as decrease in LPS-stimulated TNFalpha production pretreated for 1 hrs followed by LPS addition and measured after 24 hrs by sandwich ELISA. The data set is classed as functional, cell-based.
Data set [15] relates to RAW264.7. The data set can be described thus: Antiinflammatory activity against mouse RAW264.7 cells assessed as decrease in LPS-stimulated IL6 production pretreated for 1 hrs followed by LPS addition and measured after 24 hrs by sandwich ELISA. Type of data set: functional, cell-based. The method in brief: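 RAW264.7 cells seeded at about 1×10^4 cells/well and grown 12 h. Pretreated 1 h with 2.5, 5 or 10 μM, then LPS 100 ng/mL added: 24 h for IL-6, 3 h for TNF-α. Cytokines in the medium quantified by sandwich ELISA, A450. Representative of three independent experiments.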

In data set [16] the target is Transcription factor p65 (Mus musculus) (UniProt Q04207). Put plainly: Inhibition of LPS-stimulated NFkappaB p65 nuclear translocation in mouse RAW264.7 cells retreated for 1 hrs followed by LPS addition and measured after 30 mins by Western blot analysis. Type of data set: cell-based.
Chain of Transcription factor p65 (Mus musculus) (Q04207 whole entry): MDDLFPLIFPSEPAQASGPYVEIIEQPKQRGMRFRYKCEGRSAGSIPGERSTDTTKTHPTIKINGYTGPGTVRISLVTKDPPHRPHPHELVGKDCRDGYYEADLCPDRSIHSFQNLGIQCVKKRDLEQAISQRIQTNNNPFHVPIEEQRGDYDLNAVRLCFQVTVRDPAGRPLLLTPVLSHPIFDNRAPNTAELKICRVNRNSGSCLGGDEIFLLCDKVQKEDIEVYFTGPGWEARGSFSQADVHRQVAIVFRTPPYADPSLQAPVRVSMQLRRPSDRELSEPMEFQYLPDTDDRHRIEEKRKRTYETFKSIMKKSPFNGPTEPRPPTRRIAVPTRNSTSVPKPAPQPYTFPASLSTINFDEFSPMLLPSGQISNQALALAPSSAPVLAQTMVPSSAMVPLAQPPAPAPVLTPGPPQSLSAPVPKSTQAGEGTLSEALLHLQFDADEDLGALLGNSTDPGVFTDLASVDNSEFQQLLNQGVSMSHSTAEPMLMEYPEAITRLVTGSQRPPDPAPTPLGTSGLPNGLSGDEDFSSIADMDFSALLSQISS
Data set [17] concerns RAW264.7. Put plainly: Antiinflammatory activity against mouse RAW264.7 cells assessed as reduction in LPS-stimulated ROS production pretreated for 1 hrs followed by LPS addition and measured after 24 hrs by DCFH-DA dye based fluorescence assay. The data set is classed as functional, cell-based. The method in brief: as §2
For data set [18], the target named is T4, I-kappa-B kinase (Mus musculus) (UniProt Q60680+O88351+O88522). The data set can be described thus: Inhibition of LPS-stimulated IKK phosphorylation in mouse RAW264.7 cells at 5 to 20 uM pretreated for 1 hrs followed by LPS addition and measured after 30 mins by Western blot analysis. The data set is classed as cell-based.
For data set [19], the target named is T4, I-kappa-B kinase (Mus musculus). The data set can be described thus: Inhibition of LPS-stimulated IKK phosphorylation in mouse RAW264.7 cells assessed as decrease in IkappaBalpha phosphorylation level at 5 to 20 uM pretreated for 1 hrs followed by LPS addition and measured after 30 mins by Western blot analysis. Type of data set: cell-based.
The target of data set [20] is Transcription factor p65 (Mus musculus) (UniProt Q04207). The data set can be described thus: Inhibition of LPS-induced NFkappaB p65 nuclear translocation in mouse RAW264.7 cells at 20 uM preincubated for 1 hrs followed by LPS-stimulation and measured after 24 hrs by DAPI staining based confocal microscopic method. Type of data set: cell-based.

As for `C[C@@H]1C[C@H]2[C@@H]3CCC4=CC(=O)C=C[C@]4(C)[C@@]3(F)[C@@H](O)C[C@]2(C)[C@@]1(O)C(=O)CO`, the result in the data set with RAW264.7 [1] and in the data set on RAW264.7 [2] was Active.

For the molecule `O=C(O)Cc1ccccc1Nc1c(Cl)cccc1Cl`, the result with RAW264.7 [3] was Active.

Turning to `CCCCC/C=N/NC(=O)c1cn(Cc2ccc(Cl)cc2)c2ccccc12`, the inhibition entry in data set [4] and in data set [5] was “Active” each time.

Consider `O=C(N/N=C/c1ccco1)c1cn(Cc2ccc(Cl)cc2)c2ccccc12`, for which the inhibition entry in data set [4] and in [5] was “Active” in each case.

Take `N#Cc1ccc(/C=N/NC(=O)c2cn(Cc3ccc(Cl)cc3)c3ccccc23)cc1`: the Activity entry with RAW264.7 [6] is “Non-Toxic”; in data set [7] it was “Non-Toxic”; in the data set on L929, “Non-Toxic”; in the data set with RAW264.7 [8], “Dose-dependent effect”; with RAW264.7 [9], “Dose-dependent effect”; in the data set on RAW264.7 [14], “Dose-dependent effect”. The Activity result in the data set on RAW264.7 [15] and in the data set on RAW264.7 [17] was “Dose-dependent effect” throughout. For the same molecule, the outcome with RAW264.7 [10], with RAW264.7 [11] and in the data set with RAW264.7 [3] was Active. Moreover, the inhibition result (with RAW264.7 [12]; in data set [16]) was “Dose-dependent effect” each time. Besides, the inhibition entry in data set [13], in [18], in [19], in data set [20], in data set [4] and in data set [5] was “Active” each time.
